Reference: ChEMBL document CHEMBL1124569, “5-HT1A-receptor antagonism: N-alkyl derivatives of (R)-(-)-8,11-dimethoxynoraporphine” (J Med Chem, 1989)
Activity calls are given as the source filed them. No cut-off for these calls is given here.

Assays:
[1] = test system: Felis catus; test: Minimum effective dose administered intravenously for decrease in heart rate in cat; format: functional; details: iv, read-out: MED
Procedure, shortened: (§1)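 Cats anesthetized with pentobarbital sodium (30 mg/kg ip), intubated and ventilated, with bilateral vagotomy and atropine sulfate 200 μg/kg. Compound given iv via femoral vein, doses up to 1 mg/kg. Femoral arterial pressure and heart rate were recorded continuously. The right postganglionic cardioaccelerator nerve was stimulated at 2 Hz, 5 ms, 20 V.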

[2] = molecular target: D(2) dopamine receptor (Rattus norvegicus, UniProt P61169); test: Binding affinity of compound against Dopamine receptor D2 binding site using radioligand [3H]spiperone
Chain of D(2) dopamine receptor (P61169 whole entry): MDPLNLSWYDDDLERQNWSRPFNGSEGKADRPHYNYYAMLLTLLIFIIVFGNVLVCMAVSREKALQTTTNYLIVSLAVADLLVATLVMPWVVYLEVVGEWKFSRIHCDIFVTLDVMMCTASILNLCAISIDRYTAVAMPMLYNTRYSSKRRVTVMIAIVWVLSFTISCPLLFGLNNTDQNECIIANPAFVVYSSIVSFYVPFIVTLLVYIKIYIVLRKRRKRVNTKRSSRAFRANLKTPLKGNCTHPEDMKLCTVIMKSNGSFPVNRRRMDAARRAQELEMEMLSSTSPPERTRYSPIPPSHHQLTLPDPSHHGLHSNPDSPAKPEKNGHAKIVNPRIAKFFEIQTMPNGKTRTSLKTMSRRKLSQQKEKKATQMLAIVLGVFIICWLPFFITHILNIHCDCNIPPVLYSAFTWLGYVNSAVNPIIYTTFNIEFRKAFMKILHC

[3] = test system: Felis catus; test: Minimum effective dose administered intravenously for decrease in arterial pressure in cat heart; format: functional; details: Artery, iv, read-out: MED; procedure, shortened: as §1
[4] = organism: Rattus norvegicus; test: Ability of compound to induce behavioral changes in rat; format: functional; details: read-out: MED
Procedure, shortened: (§2)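 Rats dosed subcutaneously and observed for locomotor activity and serotonin syndrome signs (flat body posture, forepaw extension and padding, abducted hindlimbs, forebody tremor). Antagonism was tested by giving the compound 15 min before subcutaneous 8-OH-DPAT.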

[5] = molecular target: T1, 5-hydroxytryptamine receptor 1A (Rattus norvegicus, UniProt P19327); test: Binding affinity of compound against 5-hydroxytryptamine 1A receptor binding site using radioligand [3H]8-OH-DPAT
T1 sequence (P19327 whole entry): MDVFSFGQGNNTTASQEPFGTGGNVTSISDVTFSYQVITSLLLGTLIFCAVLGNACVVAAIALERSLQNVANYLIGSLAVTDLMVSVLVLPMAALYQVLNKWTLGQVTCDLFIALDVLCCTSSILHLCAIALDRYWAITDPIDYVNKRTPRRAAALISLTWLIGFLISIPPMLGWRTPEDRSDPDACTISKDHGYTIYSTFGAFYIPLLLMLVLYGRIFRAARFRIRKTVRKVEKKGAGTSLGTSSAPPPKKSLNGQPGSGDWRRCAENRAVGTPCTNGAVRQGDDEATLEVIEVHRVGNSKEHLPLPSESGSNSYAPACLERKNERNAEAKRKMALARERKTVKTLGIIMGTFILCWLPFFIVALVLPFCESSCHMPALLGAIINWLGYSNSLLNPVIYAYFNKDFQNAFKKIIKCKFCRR

[6] = organism: Rattus norvegicus; test: Ability of compound to induce behavioral changes in rat; Not active; format: functional, organism-based; procedure, shortened: as §2

| Compound | minimal effective dose [1] [mg/kg] | Ki [2] [µM] | minimal effective dose [3] [mg/kg] | minimal effective dose [4] [mg/kg] | Ki [5] [µM] | MED [6] |
| --- | --- | --- | --- | --- | --- | --- |
| COc1ccc(OC)c2c1C[C@@H]1c3c(cccc3-2)CCN1C | > 1 | 0.21 | > 1 | 5 | 0.0086 | – |
| CN1CCc2cccc3c2[C@H]1Cc1ccc(O)c(O)c1-3 [APOMORPHINE] | 0.01 | – | 0.01 | 1 | – | – |
| CCCN1CCc2cccc3c2[C@H]1Cc1c(OC)ccc(OC)c1-3 | > 1 | 0.77 | > 1 | – | 0.24 | inactive |
| CCCN(CCC)C1CCc2cccc(O)c2C1 (stereo not drawn) [8-OH-DPAT] | 0.01 | 3.5 | 0.01 | 0.5 | – | – |
| O=C(CCCN1CCC2(CC1)C(=O)NCN2c1ccccc1)c1ccc(F)cc1 [SPIPERONE] | – | – | – | – | 0.03 | – |
